Source: PubChem BioAssay (Sanford-Burnham Center for Chemical Genomics)
An excerpt weighted towards active compounds, which were near 1.8% of everything screened.
STEP block = STEP phosphatase inhibitors, primary screen, biochemical, fluorescence intensity, uHTS; Tyrosine-protein phosphatase non-receptor type 5 (Homo sapiens), P54829; recombinant STEP, OMFP fluorogenic substrate; inhibition, % at 20 µM; 360,000 compounds, 0.25% hits;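 active = inhibition at 20 µM, scaled per plate between control wells, above about 37%, limit read from the data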;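 also: 0% = DMSO with enzyme and substrate and 100% = substrate only without enzyme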
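System: isolated STEP enzyme; schedule: 20 min enzyme reaction at room temperature, protected from light; medium: Bis-Tris buffer pH 6.0, 2.5 mM DTT, 0.005% Tween 20; signal: fluorescence, 480/540 nm; dosing: single compound dose of 20 µM, 1% DMSO final; also added: OMFP substrate, 25 µM final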
SUMO1 PPI mod = modulators of SUMO1 protein-protein interactions, primary screen, biochemical, uHTS. inhibition, % at 20 µM. Small ubiquitin-related modifier 1 (Homo sapiens), P63165. 360,000 compounds, 0.33% hits. SUMO1 binding to a labelled peptide, TR-FRET, 1 h. AID 602429, 2012; in the data active = inhibition above about 37%
Target sequence (P63165 whole entry, looked up): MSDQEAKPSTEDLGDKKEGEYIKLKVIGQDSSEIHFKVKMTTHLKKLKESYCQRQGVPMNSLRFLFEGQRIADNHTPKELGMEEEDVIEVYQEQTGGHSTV
LMPTP block = LMPTP phosphatase inhibitors, primary screen, biochemical, fluorescence intensity, uHTS; Low molecular weight phosphotyrosine protein phosphatase (Homo sapiens), P24666; recombinant LMPTP-A, OMFP fluorogenic substrate; inhibition, % at 20 µM; 360,000 compounds, 0.22% hits; AID 651560, 2012;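 active = compounds that cut the enzyme signal by at least half of the control window in the single-dose screen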;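 also: plate controls were DMSO wells with enzyme plus substrate for no effect and substrate without enzyme for full effect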
Target sequence (P24666 whole entry, looked up): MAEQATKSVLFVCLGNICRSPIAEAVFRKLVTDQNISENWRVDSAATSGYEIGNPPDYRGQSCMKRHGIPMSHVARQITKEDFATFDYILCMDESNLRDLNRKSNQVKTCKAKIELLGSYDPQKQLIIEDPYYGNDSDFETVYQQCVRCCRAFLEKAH
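Assay system: LMPTP-A enzyme. Input: 0.625 nM LMPTP-A final. Probe or stimulus: 400 µM OMFP. Compound dosing: single 20 µM dose. Schedule: 50 min dark incubation at room temperature. Detection: fluorescence intensity of OMFP turnover product. Read-out: percent inhibition versus substrate-only and uninhibited controls. Benchmarks: no-enzyme low control, uninhibited high control.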
DNMT1 block = human DNMT1 methyltransferase inhibitors, primary screen, biochemical, molecular beacon, fluorescence, HinP1I cleavage, uHTS; DNA (cytosine-5)-methyltransferase 1 (Homo sapiens), P26358; inhibition (reported as % activation of signal), % at 10 µM; 360,000 compounds, 0.83% hits; AID 588458, 2011; in the data active = inhibition above about 50%
HKDC1 inh = HKDC1 hexokinase inhibitors, primary screen, biochemical, fluorescence, uHTS. inhibition, % at 20 µM. 340,000 compounds, 0.16% hits. AID 493160, 2011. recombinant HKDC1, G6PDH/diaphorase resazurin coupled fluorescence. Q2TB90;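 active = inhibition above about 35% when tested at 20 µM, limit read from the data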;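 also: plate controls were DMSO wells with enzyme for no effect and DMSO wells lacking enzyme for full effect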
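Material: recombinant HKDC1 hexokinase; Amount: HKDC1 at 5 µg/mL; Medium: Tris pH 8.0 buffer with MgCl2, Tween-20, BSA, BME; Schedule: 90 min reaction incubation at room temperature, dark; Technique: coupled resazurin fluorescence, excitation 525 nm, emission 613 nm.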
Scp1 inh = Scp-1 phosphatase inhibitors, primary screen, biochemical, colorimetric, uHTS. Carboxy-terminal domain RNA polymerase II polypeptide A small phosphatase 1 (Homo …. Recombinant Scp1, phosphopeptide, malachite green phosphate absorbance. inhibition, % at 20 µM. 340,000 compounds, 0.88% hits;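 active = inhibition above about 50% at 20 µM, limit read from the data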;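 also: plate controls were DMSO wells with enzyme for no effect and wells lacking enzyme for full effect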
Target sequence (Q9GZU7 76-261 limits assumed): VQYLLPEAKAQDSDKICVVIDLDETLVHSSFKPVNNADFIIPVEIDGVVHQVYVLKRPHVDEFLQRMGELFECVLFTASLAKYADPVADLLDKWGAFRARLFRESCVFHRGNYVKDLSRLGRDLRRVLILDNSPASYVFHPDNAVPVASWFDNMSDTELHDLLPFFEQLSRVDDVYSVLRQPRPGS
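Assay system: SCP-1 catalytic fragment, aa 76-261 | Buffer or medium: Tris acetate buffer pH 5.5 with MgCl2 and Tween-20 | Compound: One concentration, 20 µM, with 1.0% DMSO | Also added: Phospho 17-mer peptide substrate | Signal: Absorbance at 630 nm | Incubation: 45 min enzyme reaction at room temperature | Measure: % inhibition of SCP-1 phosphate liberation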
HKDC1 act conf2 = HKDC1 hexokinase activators, confirmation, biochemical, single concentration | recombinant HKDC1, G6PDH/diaphorase resazurin fluorescence; active compounds read low | AID 504708, 2011 | 740 compounds, 14% hits | inhibition, % at 20 µM | shares compounds with HKDC1 inh;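 active = inhibition at or below a set negative limit, negative inhibition meaning the enzyme was activated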
The depositor's hits bear a star; nt = no result shown; ! = not active in a repeat.

SMILES	STEP block	SUMO1 PPI mod	LMPTP block	DNMT1 block	HKDC1 inh	Scp1 inh	HKDC1 act conf2
O=C(Nc1ccc2nc(-c3ccco3)c(-c3ccco3)nc2c1)NC1CC1	54.2*	75.9*	70.5*	92.6*	50.2*	92.2*	-1.4
CC1=NOC(=O)/C1=C\c1ccc(-c2ccc(Cl)cc2Cl)o1	3.2	53.3*	6.7	91.3*	53.7*	9.4	47.4
O=S(=O)(c1ccc(NC(=S)NN=C(Cc2ccccc2)Cc2ccccc2)cc1)N1CCOCC1	-2.3	0.1	1.4	-18.9	-47.1	-9.1	-43.9*
CCc1ccc(S(=O)(=O)NCCc2cn3ccccc3n2)s1	-1.8	-0.3	-0.5	-1.1	39.4*	-3.0	7.7
Cc1cc(C)n(-c2ccc(NC(=O)C3CCN(Cc4cc(C)c(C)o4)CC3)cc2)n1	-4.5	0.3	-0.4	-5.4	41.0*	-4.5	-23.3
CCN(CC)C(=O)OCCc1cc2ccccc2c(=O)o1	-0.3	3.4	-2.4	10.9	2.7	-5.6	nt
CC(=O)NC1C(=O)N(CCN2CCOCC2)c2ccc(C)cc21 (stereo not drawn)	-5.2	6.8	5.5	3.5	85.7*	-7.7	69.7
COC(=O)c1sc(NC(=O)CSc2nc3nc(C)cc(C)n3n2)c(C(=O)OC)c1C	-0.1	5.4	-2.1	-1.9	35.3*	4.5	25.6
COc1cc2c(c(O)c1OC)C1Cc3ccc(OC)c(OC)c3CN1CC2 (stereo not drawn)	0.4	-1.7	-0.1	-1.1	nt	nt	nt
COCCN(C(=S)Nc1c(C)cccc1C)C(C)c1cccnc1 (stereo not drawn)	-3.8	1.0	-1.3	2.0	0.7	-9.7	nt
COc1ccc(C2CC(O)(c3ccccc3)Oc3cc(OC)c(OC)c(OC)c32)cc1 (stereo not drawn)	-3.2	-6.8	0.8	-7.3	16.1	-11.0	nt
CCN(C(=O)C1CCCN(c2ncnc3c2nc2n3CCCCC2)C1)c1cccc(Cl)c1 (stereo not drawn)	-0.1	5.8	0.9	0.1	4.2	-6.8	nt
O=C(CCN1CCCCC1)c1ccccc1	-2.5	-0.1	-0.8	5.5	-3.8	-6.2	nt
CC(=O)c1cc2c(cc1NC(=O)CCc1c(C)nc3ncnn3c1C)OCO2	-2.5	-18.6	1.8	-6.3	-2.8	-6.1	nt
COc1cc(N=c2ssnc2Cl)c(OC)cc1Cl	4.4	-7.0	48.2*!	-4.0	-45.7	1.7	-56.9*
CCOC(=O)c1c(C)[nH]c(C(=O)OCC(=O)Nc2ccc(OC)c(Cl)c2)c1C	0.0	1.4	0.7	28.0	-4.0	1.6	nt
O=S(=O)(/N=C/c1c(O)ccc2ccccc12)c1ccccc1	3.2	-12.4	0.9	-3.6	44.2*	-13.9	19.5
CCN(CC)c1ccc2nc3c4ccccc4c(=O)cc-3oc2c1	nt	nt	nt	nt	0.3	-0.9	nt
Cc1ccccc1OC1CCN(C(=O)C2CCC(=O)N(C3CCCC3)C2)CC1 (stereo not drawn)	1.7	-1.3	-1.0	0.9	-9.8	-6.5	nt
N#CCNC(=O)c1nn2c(C(F)(F)F)cc(-c3ccccc3)nc2c1Br	-0.3	-15.0	0.0	-6.4	-5.3	-9.1	nt
C[C@H](NC(=O)c1ncn2c1c(=O)[nH]c1ccccc12)c1ccccc1	-0.3	11.3	0.0	7.4	nt	nt	nt
Cc1ccc(CCN2CC(C(=O)NCCN3CCOCC3)CC2=O)cc1 (stereo not drawn)	nt	nt	nt	nt	-9.0	-0.3	nt
O=c1[nH]c(CSc2nc3ccccc3s2)nc2ccccc12	-1.3	0.1	0.5	-0.5	2.6	-8.4	nt
COc1ccc(N=C2C(=S)N(c3ccc(OC)cc3)C(=NS(=O)(=O)c3ccccc3)N2c2ccccc2)cc1	6.5	0.6	1.7	-14.1	-68.5	9.6	-5.5
Cc1ccc(Cl)cc1NC1=C/C(=N\S(=O)(=O)c2cccs2)c2ccccc2C1=O	4.5	-8.6	5.5	56.8*!	36.0*	-12.4	35.5
SMILES	STEP block	SUMO1 PPI mod	LMPTP block	DNMT1 block	HKDC1 inh	Scp1 inh	HKDC1 act conf2
O=C(CN1CCN(c2ccccc2O)CC1)Nc1cc(S(=O)(=O)N2CCCC2)ccc1Cl	-0.1	-1.2	1.5	-8.2	4.3	4.3	nt
CCOc1ccc(NS(=O)(=O)c2ccc(C(=O)NCC(c3ccco3)N3CCCC3)cc2)cc1 (stereo not drawn)	-2.0	3.9	0.2	-3.6	2.6	-5.7	nt
COC(=O)c1cc(C)nc2c1C(=O)C(=O)C=C2N1CCOCC1	10.8	78.9*	20.7	96.6*	68.1*	5.6	65.8
COC(=O)CCC(=O)OC1(C)C(=O)C2=CN(Cc3ccc4c(c3)OCO4)C(c3ccc(OC)cc3)=CC2=C(Br)C1=O (stereo not drawn)	-0.5	-24.8	4.8	-17.8	39.9*	9.3	-5.4
N#C/C(=C(/O)CCl)c1nc2c(s1)CCc1ccccc1-2	2.2	-3.1	1.1	-12.2	43.5*	0.9	46.1
CC1(C)CC(=O)C2=C(C1)c1c(ccc3ccccc13)NC2c1cc([N+](=O)[O-])cc([N+](=O)[O-])c1O (stereo not drawn)	3.5	8.8	2.5	2.2	15.4	-2.5	nt
Cc1nn2c(CN(C(=O)CN3CCOCC3)c3ccccc3)nnc2c2ccccc12	-2.4	3.7	-2.1	1.4	-14.0	-7.6	nt
O=C1/C(=C\c2ccc(Cl)c(Cl)c2)CN(C(=O)CCN2CCOCC2)C/C1=C/c1ccc(Cl)c(Cl)c1	9.5	2.6	1.9	-13.7	60.7*	9.6	16.8
O=C(CSc1nc2c(cnn2-c2ccccc2)c(=O)[nH]1)N1CCCCC1	-2.8	19.2	-0.9	7.8	-4.2	-10.6	nt
O=C(Cc1n[nH]c(=O)c2ccccc12)OCC(=O)c1ccccc1	-2.1	17.6	-1.5	-4.5	-1.5	-12.0	nt
CCN1CCN(c2cc3c(nn2)Oc2ccccc2N3C)CC1	4.3	2.8	2.1	-0.2	-43.8	-7.3	-3.6
CCOc1ccc(NS(=O)(=O)c2ccc3c(c2)CCN3C(C)=O)cc1	-0.5	6.8	-1.7	-0.8	-1.7	-2.8	nt
COc1ccc(-c2[nH]c(-c3ccc(SC)cc3)nc2SCC(=O)Nc2nccs2)cc1	-1.5	0.1	2.9	2.1	-54.3	0.3	-36.1*
O=C(O)c1ccc2ncsc2c1	-7.9	4.0	0.4	1.2	40.7*	3.5	48.1
